Assay results reported in publication PMC3954503 (Journal of Medicinal Chemistry, 2014).
Read-outs that look alike come from different tables or passages of the source.

Columns and labels:
[1] = tested on: HIV-1 FSS RNA upper stem-loop; assay: SPR binding to immobilized HIV-1 FSS RNA upper stem-loop; conditions: for increased affinity over 2 and 3 / weaker binding / decrease in affinity relative to dimers 4 and 5: SPR KD ratio
Procedure, shortened: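 Streptavidin (about 2000 RU) on a CM5 chip; 5′-biotin HIV-1 FSS RNA (500 nM) captured once at about 300 RU and once at about 1200 RU, against a biotin-blocked reference cell. Compound series run in (a) HBS pH 7.4 at 60 μL/min or (b) HEPES/NaCl/MgCl2/Tween-20 at 50 μL/min, each injection at least twice. For (a), ≥5 sensorgrams globally fit to a 1:1 Langmuir model; for (b), individual fits; ka, kd, KD derived.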

[2] = tested on: HIV-1 FSS RNA upper stem-loop; conditions: conditions (a) HBS buffer; ref [35]; cited from earlier work
tRNA = conditions: previously found; cited from earlier work
[3] = tested on: pseudotyped HIV-1 virions; assay: Single-round infectivity assay with pseudotyped HIV-1; assay type: cell-based
HEK 293FT cells [4] = assay: Cell permeation by fluorescence microscopy; assay type: cell-based, human; conditions: HEK 293FT, 50, 100, 200, and 500 μM for 12 h
Procedure, shortened: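 HEK 293FT cells grown to 80% confluence at 37 °C, 5% CO2, in DMEM with 10% FBS and 1% penicillin-streptomycin. Cells exposed to test compound for 12 h (methods give 50 μM; the text lists 50–500 μM). Washed twice with PBS to remove surface-bound compound, then imaged in buffer by fluorescence microscopy with 358-nm excitation and 460-nm emission filters.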

[5] = tested on: Gag:Gag-Pol ratio in pseudotyped virions; assay: Western blot of isolated viral particles for RT and p24; assay type: cell-based, HIV-1; conditions: for RT in unprocessed Gag-Pol (p160) relative to mature RT (p66 + p51) / amount of RT relative to capsid protein p24: Western blot of viral particles; for amount of RT relative to capsid protein p24: as a function of added compound
Procedure, shortened: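 HEK293T producer cells co-transfected with env-deleted, GFP-carrying HIV-1NL4–3 proviral vector and VSV-G vector (1:0.5, Fugene HD). Test compound added 4 h post-transfection; virions collected from media at 24 h through a 0.45-μm filter. Equal p24-ELISA loads were pelleted through a 20% sucrose cushion at 100,000g, then Western blotted for RT and p24.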

HTLV-2 FSS RNA = assay: SPR binding to HTLV-2 FSS RNA; conditions: concentrations up to 3 μM; HBS buffer
Procedure, shortened: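 SPR on a CM5 chip with about 2000 RU streptavidin, immobilized by EDC/NHS. 5′-Biotin HTLV-2 FSS RNA (500 nM) captured to about 300–1200 RU; the biotin-blocked flow cell served as reference. Test compound flowed at varying concentrations in HBS (0.01 M HEPES, 0.150 M NaCl, pH 7.4) at 60 μL/min. Each concentration injected at least twice; sensorgrams reference-subtracted and blank-corrected.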

HEK 293FT cells [6] = assay: WST-1 cell viability assay; assay type: cell-based, human; conditions: 24 h
Procedure, shortened: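 HEK 293FT cells grown to 80% confluence in 96-well plates (DMEM, 10% FBS, 37 °C). Test compound (up to 0.5 mM) or sterile water control added in triplicate for 24 h at 37 °C. Premix WST-1 reagent then added for 2 h at 37 °C. Absorbance at 450 minus 690 nm, blank-corrected, plotted against concentration; mean of three with SD.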

[7] = tested on: pDualHIV(0) transfected HEK 293FT cells; assay: Dual-luciferase control assay, pDualHIV; assay type: cell-based, human
Procedure, shortened: (§1)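 HEK 293FT cells plated at 1.5 × 10^4 cells/well 6 h before transfection, in DMEM with 10% FBS. Transfected with 0.2 μg reporter plasmid (lipofectamine 2000). At 5 h, test compound (0–50 μM) added in triplicate for 36 h at 37 °C. Cells PBS-washed and lysed; Rluc and Fluc read by dual-luciferase assay. Fluc/Rluc ratio expressed relative to untreated cells, set to 100%.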

HIV-1 FSS DNA = assay: Fluorescence titration with HIV-1 FSS DNA; assay type: binding; conditions: by fluorescence
Procedure, shortened: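 Fluorescence titration in 20 mM HEPES, 150 mM NaCl, with test compound at 1 μM. HIV-1 FSS RNA (10 μM stock) or FSS DNA (40 μM stock) titrated in. Each addition mixed, then 10 min to equilibrate. Benzo[g]quinoline fluorescence quenching read three times, 1 min apart, and corrected for dilution to give KD. Selectivity compares the FSS RNA and FSS DNA KDs.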

[8] = tested on: HIV-1 FSS-dependent −1 frameshifting in HEK 293FT cells; assay: Dual-luciferase frameshift assay, pDualHIV; assay type: cell-based, human; conditions: pDualHIV(−1)
Procedure, shortened: as §1

HIV-1 FSS RNA = conditions: read-out: KD for HIV-1 FSS; ref [31]; cited from earlier work
[9] = conditions (a) HBS buffer (0.01 M HEPES, 0.150 M NaCl, pH = 7.4), global fit
[10] = conditions (b) 20 mM HEPES, 150 mM NaCl, 5 mM MgCl2, 0.005% Tween-20

In the case of “2-ethyl benzo[g]quinoline carboxylic acid”, the “binding to HIV-1 FSS RNA by SPR (qualitative)” value [1] is reported as “No binding was observed”.

For `CCc1nc2ccccc2cc1C(=O)N[C@@H](C/C=C/C[C@H](NC(=O)c1cc2ccccc2nc1CC)C(=O)N1CCC[C@H]1C(=O)N[C@@H](Cc1ccccc1)C(=O)NCCCN)C(=O)N1CCC[C@H]1C(=O)N[C@@H](Cc1ccccc1)C(=O)NCCCN` [Compound 3], the “association rate, ka” value [2] is given as 1.62 × 10^3 M^–1s^-1, the dissociation rate kd [2] is given as 7.5 × 10^–3 s^–1 and the “affinity for tRNA” value (tRNA) is given as “no measurable affinity”. The “activity in pseudotyped HIV-1 assay” value ([3]; preliminary experiments (data not shown)) was “no activity”.

For `CCc1nc2cc3ccccc3cc2cc1C(=O)N[C@@H](C/C=C\C[C@H](NC(=O)c1cc2cc3ccccc3cc2nc1CC)C(=O)N1CCC[C@H]1C(=O)N[C@@H](Cc1ccccc1)C(=O)NCCCN)C(=O)N1CCC[C@H]1C(=O)N[C@@H](Cc1ccccc1)C(=O)NCCCN` [Compound 4], the “increased affinity over 2 and 3” value [1] was “approximately 50 fold”, the “association rate, ka” value [1, 9] was “(4.25 ± 0.22) × 10^4 M^–1s^-1” and the dissociation rate kd [1, 9] was “(4.11 ± 0.02) × 10^–3 s^–1”. For the same compound, the “association rate, ka” value [1, 10] was “(2.17 ± 0.77) × 10^4 M^–1s^-1”, the dissociation rate kd [1, 10] was “(1.35 ± 0.03) × 10^–3 s^–1” and the Kd ([1]; read-out: affinity (KD) for HIV-1 FSS by SPR, HBS buffer) was 0.089 µM. For the same compound, the “cell penetration (internalization)” value (HEK 293FT cells [4]) was “internalized”, the “lower concentration than RG501 for roughly equivalent increase in RT” value [5] was 37.5 fold and the “RT in unprocessed Gag-Pol (p160) relative to mature RT (p66 + p51)” value [5] was “increased significantly”. The “amount of RT relative to capsid protein p24” value [5] was “increasing amounts of RT”, the “binding to HTLV-2 FSS by SPR” value (HTLV-2 FSS RNA) was “no binding was observed” and the “concentrations at which no significant toxicity occurred” value (HEK 293FT cells [6]) was “below 60 μM”. For the same compound, the “change in Fluc to Rluc ratio relative to untreated cells” value [7] was “No change”.

For `CCc1nc2cc3ccccc3cc2cc1C(=O)N[C@@H](C/C=C/C[C@H](NC(=O)c1cc2cc3ccccc3cc2nc1CC)C(=O)N1CCC[C@H]1C(=O)N[C@@H](Cc1ccccc1)C(=O)NCCCN)C(=O)N1CCC[C@H]1C(=O)N[C@@H](Cc1ccccc1)C(=O)NCCCN` [Compound 5], the “increased affinity over 2 and 3” value [1] was “approximately 50 fold”, the “association rate, ka” value [1, 9] was “(3.99 ± 0.37) × 10^4 M^–1s^-1” and the dissociation rate kd [1, 9] was “(3.75 ± 0.12) × 10^–3 s^–1”. The “association rate, ka” value [1, 10] was “(3.68 ± 1.45) × 10^4 M^–1s^-1”, the dissociation rate kd [1, 10] was “(3.46 ± 2.05) × 10^–3 s^–1” and the “cell penetration (internalization)” value (HEK 293FT cells [4]) was “internalized”. For the same compound, the “lower concentration than RG501 for roughly equivalent increase in RT” value [5] was 37.5 fold, the “RT in unprocessed Gag-Pol (p160) relative to mature RT (p66 + p51)” value [5] was “increased significantly” and the “amount of RT relative to capsid protein p24” value [5] was “increasing amounts of RT”. For the same compound, the “binding to HTLV-2 FSS by SPR” value (HTLV-2 FSS RNA) was “no binding was observed”, the “concentrations at which no significant toxicity occurred” value (HEK 293FT cells [6]) was “below 60 μM” and the “selectivity for FSS RNA vs FSS DNA” value (HIV-1 FSS DNA) was “no selectivity”. For the same compound, the “change in Fluc to Rluc ratio relative to untreated cells” value [7] was “No change”.

With `C=CC[C@H](NC(=O)c1cc2cc3ccccc3cc2nc1CC)C(=O)N1CCC[C@H]1C(=O)N[C@@H](Cc1ccccc1)C(=O)NCCCN` [Compound 6] the “weaker binding / decrease in affinity relative to dimers 4 and 5” value [1] was 200 fold, the “association rate, ka” value [1, 9] was “(1.16 ± 0.06) × 10^3 M^–1s^-1” and the dissociation rate kd [1, 9] was “(2.25 ± 0.01) × 10^–2 s^–1”.

In the case of `CCc1nc2cc3ccccc3cc2cc1C(=O)N[C@@H](C/C=C\C[C@H](N)C(=O)N1CCC[C@H]1C(=O)N[C@@H](Cc1ccccc1)C(=O)NCCCN)C(=O)N1CCC[C@H]1C(=O)N[C@@H](Cc1ccccc1)C(=O)NCCCN` [Compound 7], the “weaker binding / decrease in affinity relative to dimers 4 and 5” value [1] is reported as “approximately 200 fold”, the “association rate, ka” value [1, 9] is reported as “(4.58 ± 1.27) × 10^3 M^–1s^-1” and the dissociation rate kd [1, 9] is reported as “(1.21 ± 0.00) × 10^–2 s^–1”.

In the case of `CCc1nc2cc3ccccc3cc2cc1C(=O)N[C@@H](C/C=C/C[C@H](N)C(=O)N1CCC[C@H]1C(=O)N[C@@H](Cc1ccccc1)C(=O)NCCCN)C(=O)N1CCC[C@H]1C(=O)N[C@@H](Cc1ccccc1)C(=O)NCCCN` [Compound 8], the “weaker binding / decrease in affinity relative to dimers 4 and 5” value [1] is reported as 30 fold, the “association rate, ka” value [1, 9] is reported as “(7.71 ± 4.9) × 10^3 M^–1s^-1” and the dissociation rate kd [1, 9] is reported as “(1.63 ± 1.12) × 10^–1 s^–1”.

With `NCCCNC(=O)[C@H](Cc1ccccc1)NC(=O)[C@@H]1CCCN1C(=O)[C@@H](N)C/C=C/C[C@H](N)C(=O)N1CCC[C@H]1C(=O)N[C@@H](Cc1ccccc1)C(=O)NCCCN` [Compound 10] the “binding to HIV-1 FSS RNA by SPR (qualitative)” value [1] was “completely abrogated binding”, the “association rate, ka” value ([1]; conditions a, b (both buffers)) was “none obsd” and the “dissociation constant, KD” value ([1]; conditions a, b (both buffers)) was “none obsd”. For the same compound, the dissociation rate kd ([1]; conditions a, b (both buffers)) was “none obsd”, the decrease in infectivity ([3]; 40 μM, producer cells treated) was “modest decrease” and the “increase in Fluc to Rluc ratio (−1 PRF)” value ([8]; at 50 μM, 36 h) was “no significant effect”.

For `CCc1nc2cc3ccccc3cc2cc1C(=O)N[C@@H](CSSC[C@H](NC(=O)c1cc2cc3ccccc3cc2nc1CC)C(=O)N1CCC[C@H]1C(=O)N[C@@H](Cc1ccccc1)C(=O)NCCCN)C(=O)N1CCC[C@H]1C(=O)N[C@@H](Cc1ccccc1)C(=O)NCCCN` [Compound 11], the “weaker binding / decrease in affinity relative to dimers 4 and 5” value [1] was about 7 fold, the “association rate, ka” value [1, 9] was “(1.07 ± 0.07) × 10^4 M^–1s^-1” and the dissociation rate kd [1, 9] was “(7.92 ± 0.53) × 10^–3 s^–1”. The “cell penetration (internalization)” value (HEK 293FT cells [4]) was “internalized”, the “binding to HTLV-2 FSS by SPR” value (HTLV-2 FSS RNA) was “no binding was observed” and the “concentrations at which compound proved toxic” value (HEK 293FT cells [6]) was “above 10 μM”. For the same compound, the “stimulation of HIV-1 frameshifting” value ([8]; concentrations above 10 µM not examined) was “approximately 25%”.

For `COc1cccc2c1C(=O)c1c(O)c3c(c(O)c1C2=O)C[C@@](O)(C(=O)CO)C[C@@H]3O[C@H]1C[C@H](N)[C@H](O)[C@H](C)O1` [Doxorubicin], the Kd (HIV-1 FSS RNA) is listed as 2.8 µM.
